Only some compounds are listed: those with a hit (about 2.4% of all), similar ones and a draw of the others.
MIN6 prolif-1 = inducers of beta-cell replication in MIN6 cells | AID 2380 | proliferation, % at 10 µM | 0.29% of 330,000 active | MIN6 cells proliferation, ATPlite luminescence, 48 h; cells starved in 0.2% serum; 100% = growth in 10% serum;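 active means compounds whose signal lies at least 3.5 SD above the mean of all wells on their plate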
Calb FLC = affects C. albicans growth with fluconazole | 0.57% of 300,000 active | C. albicans CaCi-2 + fluconazole, Alamar Blue growth, 48 h | growth inhibition, % (no concentration beside the values);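 active means growth inhibition above about 58% in most replicates, limit read from the data, passing the limit was not always enough; inconclusive means exactly half the replicates above a set limit; inactive means most replicates below a set limit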;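 further: all wells also contain fluconazole at 8 µg/ml as a sub-toxic cotreatment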
SR-BI DiI inh = blocks mouse SR-BI lipid uptake from DiI-HDL | ldlA[mSR-BI] CHO cells, DiI-HDL uptake fluorescence, 3 h | inhibition, % at 12.5 µM | 0.96% of 320,000 active | AID 488896;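 active means mean replicate inhibition of at least 70% and a set share of replicates each scoring 70 or more; inconclusive means meets just one of the two criteria; inactive means fails both criteria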
m5-HT2A agonist = activates the mouse 5-HT2A serotonin receptor | CHO-K1 mHTR2A beta-arrestin complementation, luminescence; percent of 30 µM serotonin response | 0.66% of 360,000 active | activation, % at 7.6 µM;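 active means activation above a run cutoff, the mean activation of all tested compounds plus 3 SD, cut at about 14% in these data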
Target sequence (P35363 whole entry, looked up): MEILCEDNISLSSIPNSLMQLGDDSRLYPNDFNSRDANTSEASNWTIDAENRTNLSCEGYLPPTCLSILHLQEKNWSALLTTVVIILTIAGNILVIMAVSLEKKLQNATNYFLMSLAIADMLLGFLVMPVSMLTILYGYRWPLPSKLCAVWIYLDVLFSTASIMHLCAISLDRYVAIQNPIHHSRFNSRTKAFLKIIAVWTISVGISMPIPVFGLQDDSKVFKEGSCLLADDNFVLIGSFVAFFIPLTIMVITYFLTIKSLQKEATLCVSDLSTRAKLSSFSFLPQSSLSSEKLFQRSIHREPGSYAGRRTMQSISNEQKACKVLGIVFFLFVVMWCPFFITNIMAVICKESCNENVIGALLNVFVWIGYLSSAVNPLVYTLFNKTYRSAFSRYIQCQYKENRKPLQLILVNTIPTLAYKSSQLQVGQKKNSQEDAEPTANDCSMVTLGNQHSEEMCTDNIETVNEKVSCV
SR-BI uptake up = enhances SR-BI lipid uptake from DiI-HDL; CHO ldlA[mSR-BI] cells, DiI-HDL uptake fluorescence, 3 h; 100 = double the neutral-control signal; activation, % at 12.5 µM; 0.096% of 320,000 active;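 active means mean replicate activation of at least 60% and every replicate at or above 60%; inconclusive means mean or all-replicate condition met, but not both; inactive means mean below 60% and not all replicates reaching 60%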
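System: CHO ldlA[mSR-BI] cells / Medium: HEPES-buffered (25 mM, pH 7.4) F12 plus 0.5% BSA / Probe or stimulus: labelled HDL, 10 µg/mL / Doses: single compound concentration, delivered by pin transfer / Schedule: 3 h, 37 °C / Measured by: DiI fluorescence, bottom read / Measure: cell-associated DiI fluorescence as measure of HDL uptake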
Ins promoter up = MIN6 insulin promoter up-regulation; MIN6 insulin promoter-GFP reporter, high-content imaging; active compounds read high; z-score at 5 µM; 0.3% of 190,000 active;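 active means z-score above 3 at 5 µM with at least 500 cells counted in the well; inconclusive means wells under 500 cells, flagged as cytotoxic or low count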
MIN6 prolif-2 = confirmation of inducers of beta-cell replication in MIN6 cells | MIN6 beta-cell proliferation, ATPlite luminescence, 48 h; cells kept in 0.2% serum; scaled between 0.2% and 10% serum | 920 tested, under 10 active | proliferation increase, % at 50 µM | AID 463095 | shares compounds with MIN6 prolif-1;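 active means proliferation increase above 40% at any of the four tested concentrations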
A number is an active result; - = inactive; ? = inconclusive; . = no result shown.

SMILES	MIN6 prolif-1	Calb FLC	SR-BI DiI inh	m5-HT2A agonist	SR-BI uptake up	Ins promoter up	MIN6 prolif-2
CC(=O)c1cccc(NC(=O)NC2CCCCCCC2)c1	-	-	-	-	-	.	.
O=C(Cc1ccccc1F)NNC(=O)c1ccncc1	-	-	-	-	-	.	.
O=C(O)COc1ccccc1C(Nc1ccccn1)c1cc(Cl)c2cccnc2c1O (stereo not given)	-	-	-	-	-	-	.
COc1ccc(NC(=O)/C(C#N)=C/c2ccc(OCCN3CCOCC3)c(OC)c2)c(OC)c1	11	-	75	-	-	.	-
C(=NN=Cc1c[nH]c2ccccc12)c1c[nH]c2ccccc12	.	.	.	-	.	.	.
CC1(c2ccc3c(c2)OCO3)NC(=O)N(CC(=O)Nc2ccccc2[N+](=O)[O-])C1=O (stereo not given)	14.0	.	-	-	-	.	-
CC1=C(C(=O)Nc2ccccc2)C(c2ccncc2)C(C#N)=C(SCC(=O)NC2CC2)N1 (stereo not given)	8.3	-	-	-	-	-	-
O=C(c1cc([N+](=O)[O-])ccc1N1CCOCC1)N1CCN(S(=O)(=O)c2ccc(F)cc2)CC1	11	-	-	-	-	.	-
N#Cc1c2c(c(NCCCN3CCOCC3)n3c1nc1ccccc13)CCC2	-	-	-	-	-	-	.
CCN(C(=O)CN1C(=S)NC(C)(C)CC1C)c1ccc(C)c(C)c1 (stereo not given)	9.3	-	-	-	-	-	-
CNC(=S)Nc1ccc([N+](=O)[O-])cc1C	9.9	-	-	-	-	-	-
CCCCCCN1C[C@H](O)[C@@H](n2cc(C3CC3)nn2)C[C@@H]1c1ccccc1	.	.	.	-	.	.	.
COc1ccc(OC)c(C2=Nn3c(nnc3C3CCCCC3)SC2)c1	9.3	-	-	-	-	-	-
COC(=O)c1ccc(SC)cn1	11	-	-	-	-	-	-
Cc1cc(C)cc(C(=O)NC(=S)Nc2ccc(-c3cc4ccccc4oc3=O)cc2)c1	-	-	-	-	-	-	.
COc1ccc(C(N)c2csc(Nc3ccc(S(C)(=O)=O)cc3)n2)cc1 (stereo not given)	.	.	.	-	.	.	.
Fc1ccccc1Cc1noc(CN2CCC(OCc3cccnc3)CC2)n1	7.7	-	-	-	-	-	-
COc1ccc(NC(=O)c2ccccc2NC(=O)C2CCCCC2C(=O)O)cc1 (stereo not given)	.	.	-	-	-	.	.
Oc1c(Cl)cc(Cl)cc1/C=C/c1ccc2cccc(O)c2n1	-	-	-	-	-	-	.
Cc1cc(C)c2c(c1)/C(=N/NC(=O)c1cc(C)oc1C)CCC2	0.0	-	-	-	-	-	-
COC(=O)[C@@]12CCCCN1[C@H](c1ccc(-c3ccc4c(c3)OCO4)cc1)[C@H]1C(=O)N(C)C(=O)[C@H]12	-	.	-	-	-	.	.
C=CCOc1ccc(-c2nc3c(c(=O)[nH]c(=O)n3CCC)n2CCCC)cc1	0.0	-	.	-	.	.	-
COc1ccc(N=C2SC(C(=O)Nc3ccc4c(c3)OCO4)CC(=O)N2C)cc1 (stereo not given)	-	-	-	-	-	-	.
CCOCCCNC(=O)CCN1C(=O)c2ccccc2Sc2ncccc21	-	-	-	-	-	.	.
O=C(Cn1c(=O)oc2cc(S(=O)(=O)N3CCCCC3)ccc21)N1CCc2ccccc21	-	-	-	-	-	-	.
SMILES	MIN6 prolif-1	Calb FLC	SR-BI DiI inh	m5-HT2A agonist	SR-BI uptake up	Ins promoter up	MIN6 prolif-2
O=C(Cc1ccc(Cl)c(Cl)c1)N/N=C/c1cccnc1	-	-	-	-	-	.	.
OC(c1ccc(F)cc1)c1ncc(-c2ccc(Oc3ccccc3)cc2)[nH]1 (stereo not given)	.	.	.	-	.	.	.
Cc1cccc(C)c1OCC(=O)Nn1c(COc2ccccc2)nc2ccccc2c1=O	19	-	-	-	-	-	-
COCCNC(=O)c1cc(-c2ccccc2C)n(CC2CC(c3cccc([N+](=O)[O-])c3)=NO2)n1 (stereo not given)	-	.	-	-	-	.	.
CC(C)Nc1nc(NC(C)(C)C)nc(Oc2ccc(=O)n(C)n2)n1	7.4	-	-	-	-	-	-
Cc1ccnn1-c1ccc(C(=O)OCC(=O)Nc2ccc(F)cc2)cc1	-	.	-	-	-	.	.
N#Cc1cccc(C#N)c1Oc1ccc(S(=O)(=O)Nc2ccc(Cl)cc2)cc1	-	-	-	-	-	-	.
Cc1cccc2c(N=NC(=O)c3ccc(NS(=O)(=O)c4cccs4)cc3)c(O)[nH]c12	-	.	-	-	-	.	.
CC(=O)Nc1cccc(-c2csc(C(C)(O)c3ccc(F)c(F)c3)n2)c1 (stereo not given)	.	.	.	-	.	.	.
CSc1ccccc1NC(=O)CN(Cc1ccc(Cl)cc1)S(C)(=O)=O	5.0	-	-	-	-	-	-
Cc1cnc(C(=O)OCC(=O)Nc2cc(-c3ccccc3)nn2-c2ccccc2)cn1	11	-	-	-	-	.	-
O=C(CCNS(=O)(=O)c1ccc(Cl)cc1)N1CCC2(O)CCCCC2C1 (stereo not given)	5.6	-	-	-	-	-	-
Cc1ccc(C)c(C(O)c2ncc(-c3ccc(Cl)cc3)[nH]2)c1 (stereo not given)	.	.	.	-	.	.	.
O=C1Nc2ccc(S(=O)(=O)N3CCCC3)c3ccc(S(=O)(=O)N4CCCC4)c1c23	9.2	-	-	-	-	-	-
C=CCNC(=O)c1c2c(nc3ccccc13)-c1ccccc1CC2	7.0	-	-	-	-	4.5	-
c1ccc2c(c1)OCC(c1csc3ncnc(N4CCOCC4)c13)O2 (stereo not given)	5.3	-	-	-	-	-	-
O=C(CN1CCC(Cc2ccccc2)CC1)N1CCc2ccccc2C1	9.0	-	-	-	-	-	-
COc1ccc(-c2cc(C(=O)Nc3nc4c(C)cccc4s3)c3ccccc3n2)cc1OC	-	-	-	-	-	-	.
CCCCNc1ccc(S(N)(=O)=O)cc1[N+](=O)[O-]	6.0	-	.	.	.	-	-
CCOC(=O)C1CCN(Cc2ccc(OC)cc2OC)CC1	-	-	-	-	-	-	.
C[n+]1ccc(/C=C/c2ccc(Br)cc2)cc1	-	-	-	-	-	.	.
CC1CN(c2nc(N(C)c3ccccc3)nc(N)c2[N+](=O)[O-])CC(C)O1 (stereo not given)	8.7	-	-	-	-	.	-
Cc1ccc(C)c(OCCN2C(=O)NC3(CCc4ccccc4C3)C2=O)c1 (stereo not given)	-	-	-	-	-	.	.
Cc1ccsc1C(=O)N1CCCC(C)(C(=O)NS(=O)(=O)C2CC2)C1 (stereo not given)	.	.	.	-	.	.	.
O=CC1=C(N2CCOCC2)/C(=C/c2ccc(Cl)cc2)CC1	-	-	-	-	-	-	.

High-throughput results: PubChem BioAssay, several laboratories
